# rRNA inh HTS: inhibits bacterial ribosomal RNA function over humanized ribosomes | E. coli WT GFP vs humanized-ribosome RFP mutants, fluorescence, 24 h; stronger effect = lower value; DMSO median 0, no signal -100 | GFP signal change (wild-type ribosome), % (no concentration beside the values) | 350,000 tested, 1.6% active;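 active means significant combined selectivity score with lowered wild-type GFP, culture density cut under 30%, mutant RFP and density less affected; inactive means any of these conditions unmet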
# AF4-AF9 inh: blocks AF4 peptide binding to human AF9. P42568. AlphaScreen, biotin-AF4 peptide binding to FLAG-AF9. inhibition, % at 10 µM. 350,000 tested, 0.47% active;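 active means every replicate reaching a set inhibition limit, whatever the replicate mean, cut at about 25% in these data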
# E-sel inducer: induces E-selectin expression in human endothelial cells | activation, % at 7.58 µM | AID 686992 | HUVEC E-selectin immunofluorescence imaging; normalized: neutral wells 0, TNF-alpha wells 100 | P16581 | 260,000 tested, 0.37% active;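 active means mean E-selectin-positive cell signal at least 10% of the positive control, reached in at least 60% of replicates, without over 20% cell loss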
# Target sequence (P16581 whole entry, looked up): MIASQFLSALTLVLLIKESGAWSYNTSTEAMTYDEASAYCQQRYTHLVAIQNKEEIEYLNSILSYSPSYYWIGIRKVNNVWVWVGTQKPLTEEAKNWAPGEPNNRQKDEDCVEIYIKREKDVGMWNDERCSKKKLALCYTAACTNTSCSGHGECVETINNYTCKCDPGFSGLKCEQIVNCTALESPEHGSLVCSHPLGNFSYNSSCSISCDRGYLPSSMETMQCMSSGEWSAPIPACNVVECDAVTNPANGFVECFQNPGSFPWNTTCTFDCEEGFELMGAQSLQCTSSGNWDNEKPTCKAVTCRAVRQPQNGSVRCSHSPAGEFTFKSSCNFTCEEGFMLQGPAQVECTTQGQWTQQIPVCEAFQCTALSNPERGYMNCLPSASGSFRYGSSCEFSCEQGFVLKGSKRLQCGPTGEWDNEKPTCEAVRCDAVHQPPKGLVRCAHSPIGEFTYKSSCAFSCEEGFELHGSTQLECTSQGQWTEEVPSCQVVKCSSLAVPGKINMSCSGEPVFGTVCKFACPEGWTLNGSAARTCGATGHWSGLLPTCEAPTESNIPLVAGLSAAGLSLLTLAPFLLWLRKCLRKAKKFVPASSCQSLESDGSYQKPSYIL
#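 Read-out basis: % PE-positive cells; Test system: HUVEC primary endothelial cells; Technique: immunofluorescence imaging; Dosing: single-point compound dose.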
# SIRT5 inh: sirtuin-5 (human) deacylase inhibition | 330,000 tested, 1.1% active | AID 652115 | Purified SirT5, succinyl-peptide AMC, trypsin-coupled fluorescence | inhibition, % at 15 µM; in the data active means inhibition above about 15%
# ERAP1 HTS inh: inhibitors of human ERAP1 aminopeptidase; Q9NZ08; recombinant ERAP1, Leu-AMC fluorescence, 60 min; inhibition, % at 10.7 µM; 340,000 tested, 0.15% active; AID 652197;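 active means mean replicate inhibition of at least 30%, or all replicates individually reaching that 30% level; inactive means mean below 30% and not every replicate reaching it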
# S100A4 inh HTS: inhibitors of human S100A4 binding to myosin IIA peptide; P26447; S100A4/TAMRA-MyoIIA peptide fluorescence polarization; inhibition, % at 10.7 µM; 360,000 tested, 0.14% active; AID 652163;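 active means mean inhibition of at least 70% across replicates, with every replicate also reaching that level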
#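 assay system = human S100A4 monomer with TAMRA-labelled myosin IIA peptide | also added = labelled myosin peptide probe, 5 nM | incubation = 5 min between mix addition and reading | control set = DMSO and TFP controls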
# A number is an active result; – = inactive; · = not tested or not shown. A selection: hits, their analogues and other compounds. The true share with any hit is near 3.4%.
SMILES,rRNA inh HTS,AF4-AF9 inh,E-sel inducer,SIRT5 inh,ERAP1 HTS inh,S100A4 inh HTS
COC(=O)C1=C(C)Nc2nc(SCc3ccccc3)[nH]c(=O)c2C1c1cccs1 (centres undefined),–,49,–,–,–,–
Cc1cccc(C=NNc2cc(C)c3cccc(C)c3n2)n1,–,25,–,·,–,–
COc1ccc(S(=O)(=O)N(C)C[C@H]2OCCCC[C@@H](C)Oc3ccc(NS(=O)(=O)c4ccc(Cl)cc4)cc3C(=O)N([C@@H](C)CO)C[C@H]2C)cc1,–,–,–,16.2,–,–
CO[C@H]1CN(C)C(=O)c2ccc(NC(=O)Nc3ccccc3)cc2OC[C@@H](C)NC[C@H]1C,–,–,–,–,–,–
Cc1sc2ncn(CC(=O)Nc3ccccc3F)c(=O)c2c1-c1ccccc1,-28,–,–,–,–,–
COc1cc(-c2nc3n(n2)C(c2ccc(F)cc2)C2=C(CCCC2=O)N3)cc(OC)c1OC (centres undefined),-27.2,·,·,–,–,–
N/C(=N\OC(=O)Cc1ccccc1)c1ccccc1Cl,-17,–,–,–,–,–
O=C(C[C@@H]1CC[C@@H](NS(=O)(=O)c2ccccc2)[C@@H](CO)O1)N1CCc2ccccc2C1,–,–,–,–,–,–
COc1ccc2c3c(n(C)c2c1)[C@@H](CO)N(C(=O)C1CC1)CC31CN(Cc2cccc(F)c2)C1,–,·,–,–,·,–
C/C(C/C(C)=C1/SC(=S)NC1=O)=C1\SC(=S)NC1=O,–,–,–,49.4,–,–
C[C@@H](O)C#Cc1ccc([C@@H]2[C@@H](CO)N3CCCCN(C(=O)c4ccc5c(c4)OCO5)C[C@@H]23)cc1,–,·,–,–,·,·
CN(C)C(=O)c1ccc(NC(=O)COc2cccc(Oc3ccccc3)c2)cc1,-26.8,–,·,–,–,–
CCCNC(=O)N1[C@H](C#N)[C@H](c2ccc(-c3cccc(OC)c3)cc2)[C@H]1CO,–,–,–,–,–,–
COC(=O)C[C@@H]1CC[C@H]2[C@@H](COc3ccc(NS(=O)(=O)c4ccc(F)cc4)cc3C(=O)N2C)O1,–,–,–,–,–,–
CO[C@@H]1CN(C)C(=O)c2cc(NC(=O)C3CC3)ccc2OC[C@@H](C)NC[C@@H]1C,–,–,–,–,–,–
Cc1cccc(NC(=O)CCc2nc3sc4c(c3c(=O)[nH]2)CCCC4)c1,–,–,·,–,–,–
COc1ccc(S(=O)(=O)Nc2ccc3c(c2)C(=O)N([C@@H](C)CO)C[C@@H](C)[C@@H](CN(C)S(=O)(=O)c2ccc(C)cc2)OCCCC[C@H](C)O3)cc1,–,–,·,–,–,–
CC(C)Cn1c(N)c(C(=O)COC(=O)/C=C/c2cccs2)c(=O)n(C)c1=O,-23,–,–,–,·,–
C[C@@H]1CN([C@H](C)CO)C(=O)c2cc(NC(=O)Nc3cccc4ccccc34)ccc2O[C@H]1CN(C)S(=O)(=O)c1cn(C)cn1,–,–,–,–,–,–
COc1cccc(C(=O)/C=C2\Sc3ccccc3N2C)c1,-28,–,·,–,–,–
CCC1(c2ccc(F)cc2)NC(=O)N(CC(=O)Nc2cccc(S(=O)(=O)N3CCCC3)c2)C1=O (centres undefined),–,–,–,–,–,–
CCOc1ccc(/C=C(\C(=O)O)c2ccc(S(=O)(=O)N3CCCCC3)s2)cc1OC,-23.0,–,–,–,–,–
COCC(=O)N1C[C@H](C)[C@H](OC)CN(C)C(=O)c2cc(NC(=O)C3CCC3)ccc2OC[C@@H]1C,–,–,–,24,–,–
COCC#Cc1ccc2c(c1)O[C@H](CN(C)S(C)(=O)=O)[C@H](C)CN([C@@H](C)CO)S2(=O)=O,–,–,–,–,–,–
Cc1noc(C)c1S(=O)(=O)Nc1ccc2c(c1)C(=O)N([C@H](C)CO)C[C@@H](C)[C@@H](CN(C)Cc1ccc(C(F)(F)F)cc1)OCCCC[C@@H](C)O2,–,–,–,24,–,–
SMILES,rRNA inh HTS,AF4-AF9 inh,E-sel inducer,SIRT5 inh,ERAP1 HTS inh,S100A4 inh HTS
CSc1nc(Cl)cc(Nc2ccccc2N)n1,-23.4,–,–,–,–,–
CC(C)OCC(O)CN1CCC(Cc2ccccc2)CC1 (centres undefined),–,–,·,–,–,–
COc1cc(C2CC(=O)Oc3c(C(CCN4CCN(c5ccccc5)CC4)c4ccc(N(C)C)cc4)c(OC)cc(OC)c32)cc(OC)c1OC (centres undefined),–,–,–,·,·,–
CCC(=O)NC(c1cccs1)c1cc([N+](=O)[O-])c2cccnc2c1O (centres undefined),–,–,–,23.7,–,–
Cn1nccc1NC(=O)Nc1ccc(Cl)cc1,-35,–,–,–,–,–
CC(=NN1CC(=O)NC1=O)c1ccc([N+](=O)[O-])o1,-38,–,–,–,–,–
Nc1cc(OCc2ccccc2)ccc1OCc1ccccc1,–,–,–,–,–,–
CC(=O)NC(Cc1c[nH]c2ccccc12)C(=O)NCCc1ccccn1 (centres undefined),–,–,45.7,–,–,–
O=C(C1CCCCC1)N1C[C@@H]2[C@H](c3ccccc31)[C@H](CO)N2C(=O)Cc1ccccn1,–,–,–,–,–,–
C[C@@H]1CN([C@@H](C)CO)C(=O)c2cc(NS(=O)(=O)c3cn(C)cn3)ccc2O[C@H]1CN(C)S(=O)(=O)c1ccc(Cl)cc1,–,–,–,–,–,–
CC1(C(=O)NS(=O)(=O)c2ccccc2)CCN1C(=O)Cc1cccc2ccccc12 (centres undefined),–,–,–,–,–,–
CN1C(=O)c2cc(NC(=O)c3cccs3)ccc2OC[C@H]2O[C@H](CC(=O)N3CCOCC3)CC[C@@H]21,–,–,–,17,–,–
C[C@@H]1CN([C@H](C)CO)S(=O)(=O)c2ccc(C3=CCCCC3)cc2O[C@H]1CN(C)C(=O)Nc1ccc2c(c1)OCO2,–,–,–,20,–,–
COc1ccc(S(=O)(=O)N(C)C[C@@H]2OCCCC[C@H](C)Oc3ccc(NS(=O)(=O)c4ccc(C)cc4)cc3C(=O)N([C@H](C)CO)C[C@@H]2C)cc1,–,–,–,24,–,–
Cn1cnnc1SCC(=O)c1cccc([N+](=O)[O-])c1,·,·,–,·,·,·
C[C@H]1CN([C@@H](C)CO)C(=O)c2cc(NC(=O)Cn3cnnn3)ccc2O[C@@H]1CN(C)S(=O)(=O)c1ccccc1,–,–,–,–,–,–
O=C(COc1cc2oc(=O)c3c(c2cc1Cl)CCCC3)NCC1CCC(C(=O)O)CC1 (centres undefined),-22.9,–,·,–,–,–
CC1(C(=O)NS(=O)(=O)c2ccccc2Cl)CCN1C(=O)C1(c2ccc(Cl)cc2)CCC1 (centres undefined),-16.8,–,–,·,–,–
CC1(C)C(=Cc2ccccc2)C(=O)c2ccccc21,–,–,–,–,–,–
Cc1ccc(S(=O)(=O)N/N=C\c2cn(CC(N)=O)c3ccccc23)cc1C,-23,–,–,–,–,–
